Reference: ChEMBL document CHEMBL4706676 (Bioorg Med Chem Lett, 2021)

Key:
Assay type in all cases: functional, cell-based
LNCaP = assay: Antiproliferative activity against human LNCaP cells assessed as reduction in cell viability
How it was run: (§1)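 Human prostate cancer cells taken from exponential-phase culture, seeded at 8000–12,000 cells/well and allowed 24 h recovery. Compounds then added at 10 half-log concentrations in triplicate, with medium-only controls, for a total 96 h exposure. After a PBS wash, cells stained with propidium iodide plus 0.1% Triton X-100 for 1–2 h at room temperature. IC50 from 4-parameter curve fit, geometric mean of three independent experiments.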

VCaP = assay: Antiproliferative activity against human VCaP cells assessed as reduction in cell viability
How it was run: as §1, with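 “temperature. Fluorescence read (ex 530/em 620 nm) as attached viable cells.” for “temperature.”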

CWR22R = assay: Antiproliferative activity against human 22Rv1 cells assessed as reduction in cell viability
How it was run: as §1, with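 “temperature. Fluorescence read (ex 530/em 620 nm) as attached viable cells.” for “temperature.”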

DU-145 = assay: Antiproliferative activity against human DU-145 cells assessed as reduction in cell viability
How it was run: as §1, with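 “temperature. Fluorescence read (ex 530/em 620 nm) as attached viable cells.” for “temperature.”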

Row | Compound | IC50 (LNCaP; Homo sapiens, LNCaP) [µM] | IC50 (VCaP) [µM] | IC50 (CWR22R; Homo sapiens, 22Rv1) [µM] | IC50 (DU-145; Homo sapiens, DU-145) [µM] | IC50 (LNCaP; lncap) [µM] | IC50 (CWR22R; cwr22r) [µM] | IC50 (DU-145; du-145) [µM]
1 | CC(O)(C[S+]([O-])c1ccccc1OC(F)(F)F)C(=O)Nc1ccc([N+](=O)[O-])cc1C(F)(F)F (stereo not drawn) | 9.09 | 20.7 | 15.2 | 31.1 | – | – | –
2 | CC(O)(C[S+]([O-])c1ccc(OC(F)(F)F)cc1)C(=O)Nc1ccc([N+](=O)[O-])cc1C(F)(F)F (stereo not drawn) | > 100 | > 100 | > 100 | > 100 | – | – | –
3 | CC(O)(C[S+]([O-])c1ccc(F)cc1F)C(=O)Nc1ccc([N+](=O)[O-])cc1C(F)(F)F (stereo not drawn) | 24.4 | > 100 | 51.1 | > 100 | – | – | –
4 | CC(O)(C[S+]([O-])c1ccc(C(F)(F)F)cn1)C(=O)Nc1ccc([N+](=O)[O-])cc1C(F)(F)F (stereo not drawn) | > 100 | > 100 | > 100 | > 100 | – | – | –
5 | CC(O)(C[S+]([O-])c1ccc(C(F)(F)F)cc1)C(=O)Nc1ccc([N+](=O)[O-])cc1C(F)(F)F (stereo not drawn) | 25.6 | 24.2 | 21.1 | 36.5 | – | – | –
6 | CC(O)(C[S+]([O-])c1ccc(OC(F)(F)F)cc1)C(=O)Nc1ccc(C#N)c(C(F)(F)F)c1 (stereo not drawn) | 36.2 | 53.5 | 41.2 | 52.1 | – | – | –
7 | CC(O)(C[S+]([O-])c1ccccn1)C(=O)Nc1ccc([N+](=O)[O-])cc1C(F)(F)F (stereo not drawn) | > 100 | 100 | > 100 | > 100 | – | – | –
8 | CC(O)(C[S+]([O-])c1ccccn1)C(=O)Nc1ccc(C#N)c(C(F)(F)F)c1 (stereo not drawn) | > 100 | > 100 | > 100 | > 100 | – | – | –
9 | CC(O)(C[S+]([O-])c1ccc(F)c(F)c1)C(=O)Nc1ccc([N+](=O)[O-])cc1C(F)(F)F (single isomer, unassigned) | > 100 | > 100 | > 100 | > 100 | – | – | –
10 | CC(O)(C[S+]([O-])c1ccc(C(F)(F)F)cn1)C(=O)Nc1ccc(C#N)c(C(F)(F)F)c1 (stereo in doubt; form 1) | 95.4 | > 100 | 65.5 | 100 | – | – | –
11 | CC(O)(C[S+]([O-])c1ccc(C(F)(F)F)cn1)C(=O)Nc1ccc(C#N)c(C(F)(F)F)c1 (stereo in doubt; form 2) | – | – | – | – | > 100 | 77 | > 100
